From ChEMBL document CHEMBL5724801, “EUbOPEN Chemogenomics Library - Multiplex” (2024)
Values joined by “and” are separate entries in the source; they are usually repeats but may differ in a detail not shown here. Equal values may be shown once.

System: Fibroblast
Assay: Multiplex assay against human fibroblast
Type: toxicity, cell-based
In short: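 Cells were classed with CellPathfinder machine-learning gating, first as Hoechst high-intensity objects or normal cells, then (normal cells) as healthy, pyknosed or fragmented nuclei, and finally (pyknosed cells) as mitotic or apoptotic. Staining of live cells at seeding used Hoechst33342, BioTracker Green Microtubule Cytoskeleton Dye, MitoTracker Red and Annexin V Alexa Fluor 680, with imaging on a CQ1 microscope at 37°C and 5% CO2 after compound addition. Tubulin, mitochondrial-mass and membrane-permeability phenotypes are per cents of healthy-nucleus cells.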

[1] = 12 h, 1 µM, compound concentration 1 uM
[2] = 12 h, 10 µM, compound concentration 10 uM
[3] = 24 h, 1 µM, compound concentration 1 uM
[4] = 24 h, 10 µM, compound concentration 10 uM
[5] = 48 h, 1 µM, compound concentration 1 uM
[6] = 48 h, 10 µM, compound concentration 10 uM

## Cc1c(Cc2ccc3ccccc3n2)c2cc(F)ccc2n1CC(=O)O [TIMAPIPRANT]
[1]
  Population Apoptotic (%): 41% and 33%
  Population Fragmented Nuclei (%): 12% and 28%
  Population Healthy Nuclei (%): 67% and 49%
  Population Hoechst High Intensity Objects (%): 5%
  Population Membrane Permeable-Phenotype (%): 1% and 9%
  Population Mitochondria Different-Phenotype (%): 7% and 4%
  Population Mitotic Cells (%): 58% and 66%
  Population Normal (%): 94%
  Population Pyknosed Nuclei (%): 19% and 22%
  Population Tubulin-Different-Phenotype (%): 26% and 43%
  Total Cell Count: 171 and 142
[2]
  Population Apoptotic (%): 66% and 53%
  Population Fragmented Nuclei (%): 13% and 26%
  Population Healthy Nuclei (%): 77% and 53%
  Population Hoechst High Intensity Objects (%): 2% and 5%
  Population Membrane Permeable-Phenotype (%): 0% and 1%
  Population Mitochondria Different-Phenotype (%): 7%
  Population Mitotic Cells (%): 33% and 46%
  Population Normal (%): 97% and 95%
  Population Pyknosed Nuclei (%): 8% and 19%
  Population Tubulin-Different-Phenotype (%): 35% and 43%
  Total Cell Count: 147 and 160
[3]
  Population Apoptotic (%): 33% and 47%
  Population Healthy Nuclei (%): 73% and 52%
  Population Hoechst High Intensity Objects (%): 1% and 5%
  Population Membrane Permeable-Phenotype (%): 3% and 7%
  Population Mitochondria Different-Phenotype (%): 2% and 4%
  Population Mitotic Cells (%): 66% and 52%
  Population Normal (%): 98% and 94%
  Population Pyknosed Nuclei (%): 17%
  Population Tubulin-Different-Phenotype (%): 26% and 38%
  Total Cell Count: 158 and 142
[4]
  Population Apoptotic (%): 66% and 52%
  Population Fragmented Nuclei (%): 14% and 29%
  Population Healthy Nuclei (%): 77% and 58%
  Population Hoechst High Intensity Objects (%): 2% and 7%
  Population Membrane Permeable-Phenotype (%): 0% and 3%
  Population Mitochondria Different-Phenotype (%): 6% and 10%
  Population Mitotic Cells (%): 33% and 47%
  Population Normal (%): 97% and 92%
  Population Pyknosed Nuclei (%): 8% and 12%
  Population Tubulin-Different-Phenotype (%): 30% and 52%
  Total Cell Count: 150 and 164
[5]
  Population Apoptotic (%): 72% and 61%
  Population Fragmented Nuclei (%): 15% and 36%
  Population Healthy Nuclei (%): 72% and 48%
  Population Hoechst High Intensity Objects (%): 7% and 6%
  Population Membrane Permeable-Phenotype (%): 0% and 2%
  Population Mitochondria Different-Phenotype (%): 2% and 1%
  Population Mitotic Cells (%): 27% and 38%
  Population Normal (%): 92% and 94%
  Population Pyknosed Nuclei (%): 12% and 14%
  Population Tubulin-Different-Phenotype (%): 25% and 34%
  Total Cell Count: 162 and 150
[6]
  Population Apoptotic (%): 66% and 60%
  Population Fragmented Nuclei (%): 18% and 30%
  Population Healthy Nuclei (%): 75% and 59%
  Population Hoechst High Intensity Objects (%): 5% and 2%
  Population Membrane Permeable-Phenotype (%): 0% and 1%
  Population Mitochondria Different-Phenotype (%): 3% and 1%
  Population Mitotic Cells (%): 33% and 40%
  Population Normal (%): 94% and 97%
  Population Pyknosed Nuclei (%): 6% and 9%
  Population Tubulin-Different-Phenotype (%): 31% and 37%
  Total Cell Count: 152 and 157

## Cc1cccc(F)c1C(=O)Nc1cnc(-c2cc3c(cc2Cl)OC(F)(F)O3)cn1 [ZEGOCRACTIN]
[1]
  Population Apoptotic (%): 6.56% and 18.18%
  Population Fragmented Nuclei (%): 12.97% and 3.23%
  Population Healthy Nuclei (%): 61.51% and 79.03%
  Population Hoechst High Intensity Objects (%): 0%
  Population Membrane Permeable-Phenotype (%): 2.04%
  Population Mitochondria Different-Phenotype (%): 8.16%
  Population Mitotic Cells (%): 93.44% and 81.82%
  Population Normal (%): 100%
  Population Pyknosed Nuclei (%): 25.52% and 17.74%
  Population Tubulin-Different-Phenotype (%): 17.01% and 13.61%
  Total Cell Count: 239 and 186
[2]
  Population Apoptotic (%): 8.93% and 22.86%
  Population Fragmented Nuclei (%): 13.11% and 8.77%
  Population Healthy Nuclei (%): 56.28% and 70.76%
  Population Hoechst High Intensity Objects (%): 0%
  Population Membrane Permeable-Phenotype (%): 3.88% and 4.96%
  Population Mitochondria Different-Phenotype (%): 17.48% and 19.01%
  Population Mitotic Cells (%): 91.07% and 77.14%
  Population Normal (%): 100%
  Population Pyknosed Nuclei (%): 30.6% and 20.47%
  Population Tubulin-Different-Phenotype (%): 24.27% and 42.15%
  Total Cell Count: 183 and 171
[3]
  Population Apoptotic (%): 11.11% and 9.52%
  Population Fragmented Nuclei (%): 9.33% and 2.59%
  Population Healthy Nuclei (%): 73.88% and 86.53%
  Population Hoechst High Intensity Objects (%): 0%
  Population Membrane Permeable-Phenotype (%): 3.54% and 0%
  Population Mitochondria Different-Phenotype (%): 7.07% and 6.59%
  Population Mitotic Cells (%): 88.89% and 90.48%
  Population Normal (%): 100%
  Population Pyknosed Nuclei (%): 16.79% and 10.88%
  Population Tubulin-Different-Phenotype (%): 14.65% and 11.38%
  Total Cell Count: 268 and 193
[4]
  Population Apoptotic (%): 7.81% and 17.65%
  Population Fragmented Nuclei (%): 13% and 8.14%
  Population Healthy Nuclei (%): 55% and 72.09%
  Population Hoechst High Intensity Objects (%): 0%
  Population Membrane Permeable-Phenotype (%): 3.64% and 1.61%
  Population Mitochondria Different-Phenotype (%): 14.55% and 32.26%
  Population Mitotic Cells (%): 92.19% and 82.35%
  Population Normal (%): 100%
  Population Pyknosed Nuclei (%): 32% and 19.77%
  Population Tubulin-Different-Phenotype (%): 37.27% and 46.77%
  Total Cell Count: 200 and 172
[5]
  Population Apoptotic (%): 15% and 35%
  Population Fragmented Nuclei (%): 9.76% and 3.2%
  Population Healthy Nuclei (%): 83.28% and 87.67%
  Population Hoechst High Intensity Objects (%): 0%
  Population Membrane Permeable-Phenotype (%): 1.26% and 2.6%
  Population Mitochondria Different-Phenotype (%): 9.62% and 2.6%
  Population Mitotic Cells (%): 85% and 65%
  Population Normal (%): 100%
  Population Pyknosed Nuclei (%): 6.97% and 9.13%
  Population Tubulin-Different-Phenotype (%): 8.79% and 19.79%
  Total Cell Count: 287 and 219
[6]
  Population Apoptotic (%): 15% and 9.52%
  Population Fragmented Nuclei (%): 10.91% and 9.6%
  Population Healthy Nuclei (%): 70.91% and 78.53%
  Population Hoechst High Intensity Objects (%): 0%
  Population Membrane Permeable-Phenotype (%): 0.64% and 4.32%
  Population Mitochondria Different-Phenotype (%): 20.51% and 13.67%
  Population Mitotic Cells (%): 85% and 90.48%
  Population Normal (%): 100%
  Population Pyknosed Nuclei (%): 18.18% and 11.86%
  Population Tubulin-Different-Phenotype (%): 28.21% and 56.83%
  Total Cell Count: 220 and 177
